Laboratory results taken from ChEMBL document CHEMBL1123760, “Synthesis and oral antifungal activity of novel azolylpropanolones and related compounds” (1987).
In brackets after ≈: the same amount, converted by molar mass.

Tests used:
Assay type in all cases: functional
[1] = tested on: Aspergillus fumigatus; experiment: In vitro antifungal activity against Aspergillus fumigatus
How it was run: (§1)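 Broth microdilution MIC in Sabouraud's glucose broth; final inocula 1 × 10^5 cells/mL (yeast) or 1 × 10^5 conidia/mL (mold and dermatophyte).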

[2] = tested on: Candida albicans; experiment: Minimum effective concentration for inhibition of pseudomycelium formation in Candida albicans; conditions: for minimal effective concentration: Candida albicans, read-out: MEC
How it was run: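 C. albicans KE-2 (clinical isolate) at a final 1 × 10^6 yeast cells/mL in EMEM with 20% calf serum; compounds diluted by the same microtiter system as for MICs. After incubation, wells were Giemsa-stained (5% in phosphate buffer) and read by microscope. MEC is the lowest concentration preventing typical pseudomycelium formation.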

[3] = tested on: Trichophyton benhamiae; experiment: In vitro antifungal activity against Trichophyton asteroides; how it was run: as §1
[4] = tested on: Candida albicans; experiment: In vitro antifungal activity against Candida albicans; how it was run: as §1
[5] = tested on: Mus musculus; experiment: Ratio of in vivo number of survivors / total infected; set-up: reference not given here
[6] = Aspergillus fumigatus, read-out: MIC
[7] = Candida albicans, read-out: MIC
[8] = Trichophyton benhamiae, read-out: MIC

| SMILES | MIC [1, 6] [µg/mL] | MEC [2] [µg/mL] | MIC [3] [µg/mL] | MIC [4, 7] [µg/mL] | MIC [1] [µg/mL] | MIC [4] [µg/mL] | minimal effective concentration [2] [µg/mL] | MIC [3, 8] [µg/mL] | No. of survivors [5] |
| --- | --- | --- | --- | --- | --- | --- | --- | --- | --- |
| OC(c1ccc(Cl)cc1)C(O)(Cn1cncn1)c1ccc(Cl)cc1 (stereo in doubt; 89) | > 100 | 20 | 12.5 (≈ 34.3 µM) | 50 (≈ 137 µM) |  |  |  |  |  |
| CC(C)C(O)C(O)(Cn1cncn1)c1ccc(Cl)cc1 (stereo in doubt; 100) | > 100 | 0.16 | 0.8 (≈ 2.7 µM) | > 100 |  |  |  |  |  |
| OC(c1ccc(F)cc1)C(O)(Cn1cncn1)c1ccc(Cl)cc1 (stereo in doubt; 103) | > 100 | 0.31 | 0.8 (≈ 2.3 µM) | > 100 |  |  |  |  |  |
| OC(c1ccc(F)cc1)C(O)(Cn1cncn1)c1ccc(Cl)cc1Cl (stereo in doubt; 105) |  | 5 | 25 (≈ 65.4 µM) |  | >100 | >100 |  |  |  |
| CCCC(O)C(O)(Cn1cncn1)c1ccc(Cl)cc1 (stereo in doubt; 107) | > 100 |  | 6.3 (≈ 21.3 µM) | > 100 |  |  | 0.16 |  |  |
| OC(c1ccc(Cl)cc1)C(O)(Cn1cncn1)c1ccc(Cl)cc1Cl (stereo in doubt; 108) |  | 0.04 | 0.1 (≈ 0.251 µM) | > 100 | 25 (≈ 62.7 µM) |  |  |  |  |
| OC(c1ccc(Cl)cc1)C(O)(Cn1cncn1)c1ccc(Cl)cc1Cl (stereo in doubt; 109) |  | 20 | 12.5 (≈ 31.4 µM) |  | >100 | 100 (≈ 251 µM) |  |  |  |
| O=C1O[C@H](c2ccc(Cl)cc2)[C@@](Cn2cncn2)(c2ccc(Cl)cc2Cl)O1 (stereo in doubt; 115) | > 100 |  |  | > 100 |  |  | 0.04 | 0.2 (≈ 0.471 µM) |  |
| CC(O)(c1ccc(F)cc1)C(O)(Cn1cncn1)c1ccc(F)cc1 (stereo in doubt; 160) |  | 0.16 | 0.1 (≈ 0.29 µM) |  | 25 (≈ 72.4 µM) |  |  |  | 2 |
| CC(O)(c1ccc(F)cc1)C(O)(Cn1cncn1)c1ccc(F)cc1 (stereo in doubt; 161) |  | 2.5 |  | > 100 | 100 (≈ 290 µM) |  |  | 0.2 (≈ 0.579 µM) |  |
| CC(O)(c1ccc(F)cc1)C(O)(Cn1cncn1)c1ccc(Cl)cc1 (stereo in doubt; 163) | > 100 | 0.63 |  | 100 (≈ 276 µM) |  |  |  | 0.2 (≈ 0.553 µM) |  |
| OC(Cn1cncn1)(c1ccc(F)cc1)C(O)(c1ccccc1)c1ccc(F)cc1 (stereo in doubt; 165) | > 100 |  | 25 (≈ 61.4 µM) | > 100 |  |  | > 20 |  |  |
| CC(O)(c1ccccc1)C(O)(Cn1cncn1)c1ccc(Cl)cc1Cl (stereo in doubt; 166) | 12.5 (≈ 33 µM) |  |  | > 100 |  |  | 0.04 | 0.1 (≈ 0.264 µM) |  |
| CC(O)(c1ccccc1)C(O)(Cn1cncn1)c1ccc(Cl)cc1Cl (stereo in doubt; 167) |  | 0.08 | 0.1 (≈ 0.264 µM) |  | 25 (≈ 66.1 µM) | 50 (≈ 132 µM) |  |  |  |
| CC(C)C(C)(O)C(O)(Cn1cncn1)c1ccc(Cl)cc1Cl (stereo in doubt; 169) | 50 (≈ 145 µM) |  |  | > 100 |  |  | 0.08 | 0.1 (≈ 0.29 µM) |  |
| CCC(O)(c1ccc(F)cc1)C(O)(Cn1cncn1)c1ccc(Cl)cc1 (stereo in doubt; 171) |  | 0.16 |  | > 100 | >100 |  |  | 0.1 (≈ 0.266 µM) |  |
| CC(O)(c1ccc(F)cc1)C(O)(Cn1cncn1)c1ccc(Cl)cc1Cl (stereo in doubt; 173) | 25 (≈ 63.1 µM) |  |  | > 100 |  |  | 0.31 | 0.1 (≈ 0.252 µM) |  |
| CC(O)(c1ccc(F)cc1)C(O)(Cn1cncn1)c1ccc(Cl)cc1Cl (stereo in doubt; 174) |  | 0.31 | 0.1 (≈ 0.252 µM) |  | 50 (≈ 126 µM) | 100 (≈ 252 µM) |  |  |  |
| CC(O)(c1ccc(Cl)cc1)C(O)(Cn1cncn1)c1ccc(Cl)cc1Cl (stereo in doubt; 175) | 25 (≈ 60.6 µM) | 0.31 |  | > 100 |  |  |  | 0.1 (≈ 0.242 µM) |  |
| CC(O)(c1ccc(Cl)cc1)C(O)(Cn1cncn1)c1ccc(Cl)cc1Cl (stereo in doubt; 176) |  | 0.63 | 0.1 (≈ 0.242 µM) |  | 50 (≈ 121 µM) | 50 (≈ 121 µM) |  |  |  |
| CC(O)(c1ccc(F)cc1)C(O)(Cn1cncn1)c1ccccc1Cl (stereo in doubt; 182) | 12.5 (≈ 34.5 µM) |  |  | > 100 |  |  | 2.5 | 0.1 (≈ 0.276 µM) |  |
| CCCCC(O)(c1ccc(F)cc1)C(O)(Cn1cncn1)c1ccccc1Cl (stereo in doubt; 189) | 50 (≈ 124 µM) | 20 |  | > 100 |  |  |  | 0.4 (≈ 0.99 µM) |  |
| CCCCC(O)(Cn1cncn1)C(C)(O)c1ccc(Cl)cc1 (stereo in doubt; 191) | > 100 |  |  | > 100 |  |  | 1.25 | 0.6 (≈ 1.85 µM) |  |
| CC(O)(c1ccc(Cl)cc1)C(O)(Cn1cncn1)c1ccc(Cl)cc1 (stereo in doubt; 193) |  | 0.36 | 0.1 (≈ 0.264 µM) |  | 50 (≈ 132 µM) | 100 (≈ 264 µM) |  |  |  |
| CC(O)(c1ccc(Cl)cc1)C(O)(Cn1cncn1)c1ccc(Cl)cc1 (stereo in doubt; 194) | > 100 | 2.5 | 0.8 (≈ 2.11 µM) | 50 (≈ 132 µM) |  |  |  |  |  |
